The target of the assay is Serine hydrolase RBBP9 (Homo sapiens) (UniProt O75884). Briefly: RBBP9 serine hydrolase inhibitors, late-stage follow-up, orthogonal assay, biochemical, gel-based ABPP, FP-rhodamine, powder samples (AID 2269). The note with it: recombinant RBBP9, gel-based ABPP, FP-rhodamine labeling; at 20 µM; stronger effect = higher value. The procedure, abridged: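 Test system: recombinant RBBP9; also added: FP-rhodamine probe, 75 nM final; dosing: single compound concentration per test; schedule: compound preincubation with enzyme 30 min at 25 °C, probe labeling 45 min; detection: in-gel fluorescence after SDS-PAGE; evaluation: percent inhibition from integrated optical density of labeled bands; control set: DMSO vehicle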

The structures appear in SMILES notation. Activity calls are given as the source filed them. No rule for the calls is given here.

Sequence of Serine hydrolase RBBP9 (Homo sapiens) (O75884 whole entry, looked up): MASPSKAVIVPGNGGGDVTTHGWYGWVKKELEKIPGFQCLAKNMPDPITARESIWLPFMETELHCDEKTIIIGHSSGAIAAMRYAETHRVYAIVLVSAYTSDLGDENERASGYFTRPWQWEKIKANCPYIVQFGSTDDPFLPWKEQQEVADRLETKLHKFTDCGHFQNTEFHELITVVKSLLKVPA

Turning to `NC(=O)C(=NOC(=O)c1ccccc1)c1nc(-c2ccc(Cl)cc2)cs1`, the inhibition was 57%.
As for `C/C(=N\OC(=O)c1ccccc1F)c1nccs1`, the inhibition was 64%.
Turning to `C/C(=N\OC(=O)c1ccccc1Cl)c1ccc(Br)cc1`, the inhibition is 0% (inactive).
`COc1ccc(C(=O)ON=C2C=C(C)C(=O)C(C)=C2)cc1`: the inhibition was 93%.
With `C/C(=N\OC(=O)c1ccccc1O)c1cccs1`, the inhibition was 0% (inactive).
The same measure for `NC(=O)C(=NOC(=O)c1ccccc1Cl)c1nc(-c2ccc(Br)cc2)cs1`: 0% (inactive); for `C/C(=N\OC(=O)c1ccccc1)c1nccs1`: 62%.
Consider `CC(=NOC(=O)c1ccc(S(=O)(=O)N2CCOCC2)cc1)c1cc2ccccc2o1`, for which the inhibition is 15% (inactive).
Regarding `COc1ccc(C(=O)O/N=C2\C=C(C)C(=O)C=C2C)cc1`, the inhibition was 76%.
Consider `C/C(=N\OC(=O)c1c(-c2c(F)cccc2Cl)noc1C)c1nccs1`, for which the inhibition is 14% (inactive).
Turning to `C/C(=N\OC(=O)N1CCCCC1)c1nccs1`, the inhibition was 0% (inactive).
As for `COc1ccc(/C(N)=N/OC(=O)C23CC4CC(CC(C4)C2)C3)cc1OC`, the figure is 28% (inactive).
In the case of `C/C(=N\OC(=O)c1c(F)cccc1F)c1nccs1`, the inhibition was 66%.
Regarding `CC(C)=NOC(=O)c1cn(-c2ccccc2)nc1-c1cccs1`, the inhibition is 0% (inactive).
On to `NC(=NOC(=O)C1CCCCC1)c1cccc([N+](=O)[O-])c1`, for which the inhibition is 5% (inactive).
Turning to `C/C(=N\OC(=O)c1ccc(F)cc1)c1nccs1`, the inhibition is 76%.
As for `C/C(=N\OC(=O)c1ccc(Cl)cc1)c1nccs1`, the figure is 78%.
On to `C/C(=N\OC(=O)/C=C/c1ccccc1)c1nccs1`, for which the inhibition is 42% (inactive).
As to `COc1ccc(C(=O)O/N=C(\C)c2nccs2)cc1`, the inhibition is 60%.
For the compound `C#CCCC(=O)O/N=C(\C)c1nccs1`, the inhibition is 42% (inactive).
On to `CC(=NOC(=O)c1cn(-c2ccccc2)nc1-c1ccc(Cl)cc1)c1ccccc1`, for which the inhibition was 10% (inactive).
In the case of `C/C(=N\OC(=O)c1cccc(Cl)c1)c1nccs1`, the inhibition was 63%.
For `CC(=NOC(=O)c1ccc(-c2cc(Cl)ccc2Cl)o1)c1ccccc1`, the inhibition is 0% (inactive).
Turning to `C/C(=N\OC(=O)C1CCCCC1)c1nccs1`, the inhibition was 91%.
The same measure for `N/C(Cc1cccs1)=N\OC(=O)C12CC3CC(CC(C3)C1)C2`: 6% (inactive); for `CC1=CC(=NOC(=O)/C=C/c2ccccc2)C=C(C)C1=O`: 78%; for `C/C(=N\OC(=O)c1ccc([N+](=O)[O-])cc1)c1nccs1`: 15% (inactive).
Take `CC(=O)ON=C(C)c1cc(C(C)(C)C)cc2c1CCC2(C)C`: the inhibition was 0% (inactive).
The same measure for `N/C(Cc1ccc(Cl)cc1)=N\OC(=O)C1CCCCC1`: 0% (inactive); for `COc1ccc(C(=O)ON=C2C(C)=CC(=O)C=C2C)cc1`: 48% (inactive).
`C/C(=N\OC(=O)c1cccc(C(F)(F)F)c1)c1nccs1`: the inhibition is 46% (inactive).
As for `C/C(=N\OC(=O)c1ccc(I)cc1)c1nccs1`, the inhibition was 66%.
Take `CC(=O)O/N=C(\C)c1nccs1`: the inhibition is 0% (inactive).
As for `CC(C)=NOC(=O)c1cn(-c2ccccc2)nc1-c1ccc(F)cc1`, the figure is 0% (inactive); as for `C/C(=N\OC(=O)c1ccc(-c2ccccc2)cc1)c1nccs1`, 4% (inactive).
`CC(=NOC(=O)c1ccc(-c2ccccc2)cc1)c1cccs1`: the inhibition is 0% (inactive).
Regarding `CC(=NOC(=O)c1c(-c2ccccc2Cl)noc1C)c1nccs1`, the inhibition was 17% (inactive).

As usually defined, the inhibition is how much of the control response was suppressed.

(Values after PubChem BioAssay AID2269 (The Scripps Research Institute Molecular Screening Center, 2010).)
